Consider two compounds from ChEMBL document CHEMBL1124794, “Synthesis, chemistry, and antineoplastic activity of alpha-halopyridinium salts: potential pyridone prodrugs of acylated vinylogous carbinolamine tumor inhibitors” (J Med Chem, 1990).

The nature of data set [1]: Effect of pH on carbamate hydrolysis in 0.05 M buffer concentration at the pH 6.0, 25 degree C. In kind it is ADME. The method, boiled down:
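Bis-carbamate in acetonitrile–water (1:1; buffer added to a 0.5 mg/mL acetonitrile solution), 0.05 M buffer, ionic strength 0.136 (KCl), 25 ± 0.1 °C. Buffers: phosphate pH 2.0; citrate pH 3.0–3.5; succinate pH 4.0; acetate pH 5.0; phosphate pH 6.0–8.0; borate pH 9.0; carbonate pH 10.0. HPLC bis-carbamate peak-area loss, ln(area0/areat) vs time slope = kobs. Duplicates averaged.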

A short description of data set [2]: Effect of phosphate buffer on carbamate hydrolysis in acetonitrile-water at the concentration of 0.05 M on pH 7.4, 25 degree C. The essentials:
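Bis-carbamate in acetonitrile–water (1:1), 25 ± 0.1 °C. Citrate buffer at pH 3.0 or phosphate buffer at pH 7.4, at 0.01, 0.025 or 0.05 M, ionic strength 0.136 (KCl). Kinetics followed by HPLC as the decrease in bis-carbamate peak area. The regression slope of ln(area0/areat) vs time gave pseudo-first-order kobs. Duplicates averaged.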

The subject of data set [3] is L1210. Description: In vivo activity against murine L1210 tumor system at the dose of 21.6 mg/kg, activity expressed as body weight difference; T-C. In kind it is functional, Mus musculus. The essentials: (§1)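 L1210 lymphocytic leukemia: ascitic fluid with ca. 10^6 cells injected ip into CD2F1 mice. Dosing started 24 h after inoculation and was repeated daily for five doses in total, from solutions or suspensions made fresh each day. Toxicity day survivors were scored on day 5. Body weight difference is day 5 minus day 1. %T/C is based on median survival time versus controls.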

Data set [4] can be described thus: In vivo activity against murine M5076 tumor system at the dose of 100 mg/kg, activity expressed as %T/C. Format: functional, Mus musculus. The essentials: (§2)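 M5076: ascitic fluid with ca. 10^6 cells inoculated ip into CD2F1 mice. Dosing started 24 h after inoculation and was then given every 4 days for four doses in total, from solutions or suspensions made fresh each day. Toxicity day survivors were scored on day 5. Body weight difference is day 14 minus day 1. %T/C is based on median survival time versus controls.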

Data set [5] can be described thus: In vivo activity against murine M5076 tumor system at the dose of 60 mg/kg, activity expressed as %T/C. Format: functional, Mus musculus.
The test system of data set [6] is L1210. Description: In vivo activity against murine L1210 tumor system at the dose of 166.7 mg/kg, activity expressed as TDS; 5/6. In kind it is functional, Mus musculus. The method, boiled down: as §1
Data set [7] deals with L1210. Kind of data set: In vivo activity against murine L1210 tumor system at the dose of 21.6 mg/kg, activity expressed as TDS; 6/6. Format: functional, Mus musculus. The essentials:
as §1

Data set [8] can be described thus: In vivo activity against murine M5076 tumor system at the dose of 21.6 mg/kg, activity expressed as KE. Format: functional, Mus musculus. The method, boiled down:
as §2

The test system of data set [9] is P388. Description: In vivo activity against P388 Lymphocytic Leukemia in CD2F1 mice at the dose of 12.5 mg/kg, activity expressed as body weight difference; T-C. Format: functional, Mus musculus. The method, boiled down: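 CD2F1 mice were inoculated with ascitic fluid holding ca. 10^6 P388 cells. Drug was given daily from 24 h after inoculation, from solutions or suspensions made fresh each day, some as a saline suspension. TDS is survivors/initial animals on day 5. BWD is body weight on day 5 minus day 1. %T/C compares median survival of treated and control mice.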

Data set [10] concerns P388. Kind of data set: In vivo activity against P388 Lymphocytic Leukemia in CD2F1 mice at the dose of 25 mg/kg, activity expressed as KE. In kind it is functional, Mus musculus.
Data set [11] is described as follows: Effect of Ionic strength (0.25 M NaCl)on the hydrolysis of pyridinium Moity in 0.02 M buffer concentration, pH 7.4,25 degree C. In kind it is ADME. The method, boiled down: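 Pyridinium salt in 0.02 M phosphate buffer, pH 7.4, 25 °C, with NaCl varied 0.10–1.0 M. Loss of the pyridinium chromophore's UV absorbance maximum (conversion to pyridone) followed over time. Pseudo-first-order kobs and half-life derived from that decay.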

Data set [12] can be described thus: Effect of phosphate buffer on the hydrolysis of alpha Fluoropyridinium Moity at the concentration of 0.10M, pH 6.5, 25 degree C. Format: ADME. The essentials: (§3)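 α-Fluoropyridinium hydrolysis to pyridone in phosphate buffer at 0.02, 0.05 or 0.10 M, pH 6.5 or 8.0, ionic strength […] °C. Pyridinium UV absorbance maximum followed with time to give pseudo-first-order kobs and half-life.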

Data set [13] can be described thus: Effect of phosphate buffer on the hydrolysis of alpha Fluoropyridinium Moity at the concentration of 0.10M, pH 8.0, 25 degree C. Format: ADME. The essentials:
as §3

The subject of the next data set is MX1. Description: In vivo activity against murine MX-1 tumor system at the dose of 150 mg/kg, activity expressed as TDS; 0/6. In kind it is functional, Mus musculus.
The subject of data set [14] is L1210. Description: In vivo activity against murine L1210 tumor system at the dose of 50 mg/kg, activity expressed as KE. In kind it is functional, Mus musculus. The essentials:
as §1

The subject of data set [15] is L1210. Description: In vivo activity against murine L1210 tumor system at the dose of 50 mg/kg, activity expressed as body weight difference. Format: functional, Mus musculus. The method, boiled down: as §1

A word on the T/C: it is the ratio of treated to control. For `CC(C)NC(=O)OCc1c(COC(=O)NC(C)C)c(-c2ccn(C)c(=O)c2)n2c1CCC2`, in [1], the K obs stood at 0.0135 min⁻¹. This compound also registered a k obs in data set [2] of 0.000217 s⁻¹. Besides, the BWD with L1210 [3] is -0.3 g; in the data set with P388 [9], -0.1 g. Moreover, the T/C is 122% in data set [4] and 114% in data set [5]. Besides, the figures for the TDS in the data set on L1210 [6] and with L1210 [7] were 5 and 6, respectively. Besides, the KE in data set [8] is listed as -1.93; in the data set with P388 [10], -0.5.

Take `CC(C)NC(=O)OCc1c(COC(=O)NC(C)C)c(-c2cc[n+](C)c(F)c2)n2c1CCC2.[I-]`: the figures for the K obs in data set [11], in data set [12] and in data set [13] were 0.02 min⁻¹, 0.0138 min⁻¹ and 0.036 min⁻¹, respectively. The compound further showed a TDS in the data set on MX1 of 0. The KE in the data set with L1210 [14] is listed as -1.94. Moreover, in the data set with L1210 [15], the BWD was -0.8 g.
